Measurements: ChEMBL document CHEMBL4024711, “Design, synthesis and biological evaluation of novel nitric oxide-donating protoberberine derivatives as antitumor agents” (Eur J Med Chem, 2017)
Calls of active or inactive are those of the source. No cut-off for these calls is given here.

What was measured:
[1] = tested on: HepG2; assay: Cytotoxicity against human HepG2 cells after 72 hrs by MTT assay; format: functional, cell-based; settings: HepG2, 72 h
In short: (§1)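 MTT assay. Cells were plated and grown 24 h at 37 °C, 5% CO2, then exposed to compound in medium with 0.1% DMSO for 72 h. MTT (5 mg/mL in PBS) was added for 4 h and absorbance read at 490 nm. IC50 was taken from dose-response curves; at least three independent experiments.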

[2] = tested on: HCT-116; assay: Cytotoxicity against human HCT116 cells after 72 hrs by MTT assay; format: functional, cell-based; settings: HCT-116, 72 h; in short: as §1
[3] = tested on: HL-60; assay: Cytotoxicity against human HL60 cells after 72 hrs by MTT assay; format: functional, cell-based; settings: HL-60, 72 h; in short: as §1
[4] = tested on: Mus musculus; assay: Toxicity in ICR mouse xenografted with […] cells assessed as body weight at 30 mg/kg, iv administered once daily for 21 days measured post last dose (reference value: 26 +/- 0.6 g); format: organism-based; settings: in vivo, 504 h
[5] = tested on: SMMC-7721; assay: Cytotoxicity against human SMMC7721 cells after 72 hrs by MTT assay; format: functional, cell-based; settings: SMMC-7721, 72 h; in short: as §1
[6] = tested on: H22; assay: Antitumor activity against […] H22 cells xenografted in ICR mouse assessed as tumor growth inhibition at 30 mg/kg, iv administered once daily for 21 days measured post last dose relative to control; format: functional; settings: 504 h, read-out: TGI
[7] = tested on: L02; assay: Cytotoxicity against human LO2 cells after 72 hrs by MTT assay; format: cell-based; settings: L02, 72 h; in short: as §1
[8] = tested on: H22; assay: Antitumor activity against human H22 cells xenografted in ICR mouse assessed as tumor growth inhibition at 20 mg/kg, iv administered once daily for 21 days measured post last dose relative to control; settings: 504 h, read-out: TGI
[9] = Induction of NO release assessed as nitrite formation in PBS at 100 uM up to 300 mins by Griess assay
In short: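 Compound at 100 μM was incubated at 37 °C in PBS, pH 7.4, containing 2% DMSO and 5.0 mM L-cysteine, in acellular or HepG2 cell lysates, and sampled over time. Samples were mixed with Griess reagent at 37 °C for 15 min and read at 540 nm. Nitrite was quantified against a sodium nitrite standard curve, in triplicate.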

## COc1ccc2cc3[n+](cc2c1OCCCCCCCCCCO[N+](=O)[O-])CCc1cc2c(cc1-3)OCO2
[1]
  IC50: 4.34 µM

## COc1cc2c(cc1OC)-c1cc3ccc(OC)c(OC)c3c[n+]1CC2.[Cl-] [PALMATINE CHLORIDE]
[2]
  IC50: > 100 µM
[3]
  IC50: > 100 µM
[1]
  IC50: > 100 µM
[4]
  Activity: 25.5 g
[5]
  IC50: > 100 µM
[6]
  inhibition in vivo at 30 mg/kg: 41.6%
[7]
  IC50: > 100 µM

## COc1ccc2cc3[n+](cc2c1OC(=O)CCCCCCCCCO[N+](=O)[O-])CCc1cc2c(cc1-3)OCO2
[1]
  IC50: > 100 µM

## O=P1(N(CCCl)CCCl)NCCCO1 (centres undefined) [CYCLOPHOSPHAMIDE ANHYDROUS]
[8]
  inhibition in vivo at 20 mg/kg: 67.1%

## COc1ccc2cc3[n+](cc2c1OCCCCCCCCO[N+](=O)[O-])CCc1cc2c(cc1-3)OCO2
[2]
  IC50: 1.58 µM
[3]
  IC50: 1.42 µM
[1]
  IC50: 2.47 µM
[5]
  IC50: 2.82 µM
[9]
  Activity: Active
[7]
  IC50: 33.8 µM

## COc1ccc2cc3[n+](cc2c1OC(=O)CCCCCCCO[N+](=O)[O-])CCc1cc2c(cc1-3)OCO2
[1]
  IC50: > 100 µM
[9]
  Activity: Active

## COc1cc2c(cc1OC)-c1cc3ccc(OC)c(OCCCCCCCCO[N+](=O)[O-])c3c[n+]1CC2
[1]
  IC50: 3.91 µM
[9]
  Activity: Active

## COc1cc2c(cc1OC)-c1c(Br)c3ccc(OC)c(OCCCCCCCCCCO[N+](=O)[O-])c3c[n+]1CC2
[1]
  IC50: 3.01 µM

## COc1ccc2cc3[n+](cc2c1OCCO[N+](=O)[O-])CCc1cc2c(cc1-3)OCO2
[1]
  IC50: 25.2 µM

## COc1ccc2cc3[n+](cc2c1OCCCO[N+](=O)[O-])CCc1cc2c(cc1-3)OCO2
[1]
  IC50: 22 µM

## COc1cc2c(cc1OC)-c1cc3ccc(OC)c(OCCCCCCCCCCO[N+](=O)[O-])c3c[n+]1CC2
[1]
  IC50: 5.59 µM
